For 11 compounds, GI50 results are on record in ChEMBL document CHEMBL4229410, “Facile construction of fused benzimidazole-isoquinolinones that induce cell-cycle arrest and apoptosis in colorectal cancer cells” (Bioorg Med Chem, 2018).

One assay deals with SW-620. As to the kind of experiment: Growth inhibition of human SW620 cells by MTT assay. Format: functional. In outline: (§1)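 MTT viability assay: 3×10³ cells/well were pre-incubated for 24 h, then exposed to 0, 12.5, 25, 50, 100 or 200 μM for 12, 24, 48 or 72 h. MTT was added at 0.5 mg/mL final for 4 h, formazan dissolved in DMSO, and absorbance read at 570 nm. GI₅₀ was taken from growth-inhibition curves; mean ± SD of three independent experiments, each in sextuplicate.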

The test system of the next assay is HT-29. The assay can be described thus: Growth inhibition of human HT-29 cells by MTT assay. Format: functional. In outline:
as §1

In the case of `CC(C)CN(C(=O)c1ccco1)c1c2ccccc2c(=O)n2c1[nH]c1ccccc12`, the figures for the GI50 in the assay with SW-620 and in the assay with HT-29 were 53.5 µM and 52.8 µM, respectively.
The like results for `O=C(c1cccs1)N(c1c2ccccc2c(=O)n2c1[nH]c1ccccc12)C1CC1` were, in that order, 47.6 µM and 51.3 µM.
The like results for `CC(C)CN(C(=O)c1ccccc1C(=O)O)c1c2ccccc2c(=O)n2c1[nH]c1ccccc12` were, in that order, 52.7 µM and 59.8 µM.
In the same order, the values of `CC(C)CN(C(=O)c1cccs1)c1c2ccccc2c(=O)n2c1[nH]c1ccccc12` are 44.1 µM and 49.5 µM.
Turning to `O=C(Nc1c2ccccc2c(=O)n2c1[nH]c1ccccc12)c1ccccc1`, the GI50 with SW-620 and in the assay with HT-29 was > 100 µM throughout.
Regarding `O=C(c1ccco1)N(c1ccccc1Br)c1c2ccccc2c(=O)n2c1[nH]c1ccccc12`, the GI50 in the assay with SW-620 was 46 to 100 µM; in the assay on HT-29, 43.7 to 100 µM.
In the case of `O=C(c1ccncc1)N(CCc1ccccc1)c1c2ccccc2c(=O)n2c1[nH]c1ccccc12`, the GI50 was 48.9 µM in the assay with SW-620 and 52.3 µM with HT-29.
In the same order, the values of `CC(=O)N(c1ccccc1Br)c1c2ccccc2c(=O)n2c1[nH]c1ccccc12` are 46.9 to 100 µM and 57.2 to 100 µM.
In the same order, the values of `O=C(c1ccccc1)N(Cc1ccccc1)c1c2ccccc2c(=O)n2c1[nH]c1ccccc12` are 69.7 µM and 74.3 µM.
The like results for `O=C(c1ccccc1)N(c1ccccc1)c1c2ccccc2c(=O)n2c1[nH]c1ccccc12` were, in that order, > 100 µM and > 100 µM.
`O=C(c1cccnc1)N(c1ccccc1Br)c1c2ccccc2c(=O)n2c1[nH]c1ccccc12`: the results for the GI50 with SW-620 and in the assay with HT-29 were 57.9 µM and 61.3 µM, respectively.
